The text below walks through data of ChEMBL document CHEMBL4261585, “Synthesis of 1,2,3-triazole linked 4(3H)-Quinazolinones as potent antibacterial agents against multidrug-resistant Staphylococcus aureus” (Eur J Med Chem, 2018).

Data set [1] deals with Staphylococcus aureus. Description: Antibacterial activity against methicillin-resistant Staphylococcus aureus NR119 by CLSI method. Format: functional. In a few lines:
(§1)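 Broth microdilution to CLSI. A single colony from Mueller-Hinton agar is grown overnight in cation-supplemented MHB at 37 °C with shaking, 18–24 h. Levofloxacin is the reference. MIC is the lowest concentration with no visible growth, from three independent runs in duplicate.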

The test system of data set [2] is Acinetobacter baumannii. The data set can be described thus: Antibacterial activity against Acinetobacter baumannii BAA-1605 after 16 to 18 hrs by CLSI method. Format: functional. In a few lines:
(§2)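 Broth microdilution MIC per CLSI. A single colony from Mueller-Hinton agar is grown overnight in cation-supplemented Mueller-Hinton broth (37 °C, shaking, 18–24 h). Incubation is 37 °C for 16–18 h. MIC is the lowest concentration with no visible growth. Three independent runs, each in duplicate.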

Data set [3] deals with Mycobacteroides chelonae. The data set can be described thus: Antimycobacterial activity against Mycobacterium chelonae by pesto blue-dye based broth microdilution assay. The data set is classed as functional. In general terms: Broth dilution looks for growth in wells or tubes with falling amounts of substance.
For data set [4], the system named is Staphylococcus aureus. The data set can be described thus: Antibacterial activity against methicillin-resistant Staphylococcus aureus NR10192 by CLSI method. The data set is classed as functional. In outline: as §1
The nature of data set [5]: Cytotoxicity against African green monkey Vero cells after 72 hrs by MTT assay. The settings on record: chlorocebus sabaeus. Format: cell-based. In a few lines: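 Vero cells are seeded at ~10³ per well and held 24 h at 37 °C, 5% CO₂. Compound at 100–5 mg/L is then added for 72 h. MTT is added at […], and formazan is dissolved in DMSO and read at 540 nm. CC50 is the lowest concentration giving 50% loss of viability. Doxorubicin is the positive control. Triplicate experiments.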
A general note: Tetrazolium dyes change colour on reduction, which living cells bring about.

For data set [6], the system named is Escherichia coli. Description: Antibacterial activity against Escherichia coli ATCC 25922 after 16 to 18 hrs in presence of PMBN by CLSI method. The data set is classed as functional. In a few lines:
(§3)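 MIC per CLSI broth microdilution with compound combined with a sub-lethal level of polymyxin B nonapeptide. Inoculum is ~10⁶ CFU/mL in cation-supplemented Mueller-Hinton broth. Incubation is 37 °C for 16–18 h. MIC is read as the absence of visible growth. Three independent runs, each in duplicate.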

Data set [7] relates to Mycolicibacterium fortuitum. The data set can be described thus: Antimycobacterial activity against Mycobacterium fortuitum by pesto blue-dye based broth microdilution assay. Format: functional.
In data set [8] the test system is Staphylococcus aureus. Description: Antibacterial activity against Staphylococcus aureus ATCC 29213 after 16 to 18 hrs by CLSI method. Format: functional. In a few lines: as §2
Data set [9] deals with Staphylococcus aureus. Description: Antibacterial activity against methicillin-resistant Staphylococcus aureus NR10194 by CLSI method. The data set is classed as functional. In outline: as §1
The test system of data set [10] is Staphylococcus aureus. The data set can be described thus: Antibacterial activity against methicillin-resistant Staphylococcus aureus NR10129 by CLSI method. Format: functional. In outline: as §1
Data set [11] relates to Staphylococcus aureus. Description: Antibacterial activity against vancomycin-resistant Staphylococcus aureus VRS1 by CLSI method. The data set is classed as functional. In a few lines: as §1
Data set [12] relates to Mycobacterium tuberculosis. The data set can be described thus: Antimycobacterial activity against Mycobacterium tuberculosis H37Rv ATCC 27294 after 7 days by pesto blue-dye based broth microdilution assay. Format: functional. Conditions: H37Rv ATCC 27294, 168 h. In a few lines:
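Broth microdilution in Middlebrook 7H9 with 10% ADC-Tween-80 (0.2% glycerol, 0.05% Tween-80). Compound is added from 10 mg/mL DMSO stocks as two-fold dilutions, 64–0.5 mg/L. Plates are incubated 7 days at 37 °C and read with PrestoBlue resazurin dye. MIC is the lowest concentration inhibiting visible growth, three replicates in duplicate.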

Data set [13] can be described thus: Selectivity index, ratio of CC50 for African green monkey Vero cells to MIC for Staphylococcus aureus ATCC 29213. The data set is classed as toxicity. The settings on record: read-out: Selectivity Index. In a few lines:
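Selectivity index is calculated as the Vero CC50 divided by the MIC against S. aureus ATCC 29213. CC50 comes from a 72 h MTT assay at 100–5 mg/L. MIC comes from CLSI broth microdilution at ~10⁶ CFU/mL, 37 °C, 16–18 h.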

Data set [14] relates to Staphylococcus aureus. The data set can be described thus: Antibacterial activity against methicillin-sensitive Staphylococcus aureus ATCC 29213 by CLSI method. Format: functional. In outline:
as §1

The subject of data set [15] is Staphylococcus aureus. Description: Antibacterial activity against methicillin-resistant Staphylococcus aureus NR10198 by CLSI method. The data set is classed as functional. In outline:
as §1

Data set [16] relates to Staphylococcus aureus. Description: Antibacterial activity against vancomycin-resistant Staphylococcus aureus VRS12 by CLSI method. Format: functional. In outline: as §1
The test system of data set [17] is Pseudomonas aeruginosa. Description: Antibacterial activity against Pseudomonas aeruginosa ATCC 27853 after 16 to 18 hrs by CLSI method. Format: functional. In a few lines:
as §2

Data set [18] deals with Staphylococcus aureus. The data set can be described thus: Antibacterial activity against methicillin-resistant Staphylococcus aureus NR10193 by CLSI method. Format: functional. In a few lines: as §1
The subject of data set [19] is Klebsiella pneumoniae. Description: Antibacterial activity against Klebsiella pneumoniae ATCC BAA-1705 after 16 to 18 hrs by CLSI method. Format: functional. In outline: as §2
Data set [20] has as its system Staphylococcus aureus. Description: Antibacterial activity against methicillin-resistant Staphylococcus aureus NR10191 by CLSI method. The data set is classed as functional. In outline: as §1
The subject of data set [21] is Acinetobacter baumannii. Description: Antibacterial activity against Acinetobacter baumannii BAA-1605 after 16 to 18 hrs in presence of PMBN by CLSI method. The data set is classed as functional. In outline:
as §3

Data set [22] relates to Staphylococcus aureus. Description: Antibacterial activity against methicillin-resistant Staphylococcus aureus NR10186 by CLSI method. The data set is classed as functional. In outline:
as §1

Data set [23] relates to Escherichia coli. The data set can be described thus: Antibacterial activity against Escherichia coli ATCC 25922 after 16 to 18 hrs by CLSI method. The data set is classed as functional. In a few lines:
as §2

The subject of data set [24] is Staphylococcus aureus. The data set can be described thus: Antibacterial activity against vancomycin-resistant Staphylococcus aureus VRS4 by CLSI method. Format: functional. In a few lines: as §1
Data set [25] concerns Mycobacteroides abscessus. The data set can be described thus: Antimycobacterial activity against Mycobacterium abscessus by pesto blue-dye based broth microdilution assay. Format: functional.

Converted amounts (≈) assume the structure as drawn.

As a reminder, the MIC is the lowest concentration found to suppress growth. In general, CC50 refers to the concentration that lowers cell viability or growth by half.

On to `N#Cc1ccc(/C=C/c2nc3ccccc3c(=O)n2-c2cccc(OCc3cn(-c4cccc(Cl)c4)nn3)c2)cc1`, for which the MIC in [1] was 0.5 µg/mL (≈ 0.898 µM); in data set [2], over 64 µg/mL; in data set [3], over 64 µg/mL; in [4], 0.5 µg/mL (≈ 0.898 µM); in data set [6] it was over 64 µg/mL; in data set [7], over 64 µg/mL. Also, the MIC in [8] was 0.5 µg/mL (≈ 0.898 µM); in [9], 0.5 µg/mL (≈ 0.898 µM); in data set [10] it was 0.5 µg/mL (≈ 0.898 µM); in [11], 32 µg/mL (≈ 57.4 µM); in data set [12] it was over 64 µg/mL; in data set [14], 0.5 µg/mL (≈ 0.898 µM). Also, the MIC in [15] was 0.5 µg/mL (≈ 0.898 µM); in [16], 2 µg/mL (≈ 3.59 µM); in data set [17] it was over 64 µg/mL; in data set [18], 1 µg/mL (≈ 1.8 µM); in data set [19] it was over 64 µg/mL; in data set [20] it was 1 µg/mL (≈ 1.8 µM). The MIC was over 64 µg/mL in data set [21]; 0.5 µg/mL (≈ 0.898 µM) in [22]; over 64 µg/mL in data set [23]; 0.5 µg/mL (≈ 0.898 µM) in data set [24]; over 64 µg/mL in [25]. This molecule also showed a CC50 at 72 h in data set [5] of 40 µg/mL (≈ 71.8 µM). Moreover, the selectivity ratio in data set [13] worked out at 80.

On to `N#Cc1ccc(/C=C/c2nc3ccccc3c(=O)n2-c2cccc(OCc3cn(Cc4ccccc4)nn3)c2)cc1`, for which the MIC in [1] was 2 µg/mL (≈ 3.73 µM); in [2] it was over 64 µg/mL; in data set [3] it was over 64 µg/mL; in data set [4], 1 µg/mL (≈ 1.86 µM); in data set [6] it was over 64 µg/mL; in [7], over 64 µg/mL. In addition, the MIC in data set [8] was 0.5 µg/mL (≈ 0.932 µM); in data set [9] it was 1 µg/mL (≈ 1.86 µM); in data set [10], 2 µg/mL (≈ 3.73 µM); in data set [11], 32 µg/mL (≈ 59.6 µM); in data set [12] it was over 64 µg/mL; in data set [14], 1 µg/mL (≈ 1.86 µM). The MIC in data set [15] was 2 µg/mL (≈ 3.73 µM); in data set [16] it was 2 µg/mL (≈ 3.73 µM); in data set [17], over 64 µg/mL; in [18] it was 2 µg/mL (≈ 3.73 µM); in data set [19], over 64 µg/mL; in data set [20], 1 µg/mL (≈ 1.86 µM). For the same molecule, the minimal inhibitory concentration (MIC) was over 64 µg/mL in data set [21]; 2 µg/mL (≈ 3.73 µM) in data set [22]; over 64 µg/mL in [23]; 2 µg/mL (≈ 3.73 µM) in [24]; over 64 µg/mL in data set [25]. Moreover, the CC50 at 72 h in [5] stood at 20 µg/mL (≈ 37.3 µM). Besides, in [13], the selectivity ratio turned out to be 40.

As to `CO[C@H]1/C=C/O[C@@]2(C)Oc3c(C)c(O)c4c(O)c(c(/C=N/N5CCN(C)CC5)c(O)c4c3C2=O)NC(=O)/C(C)=C\C=C\[C@H](C)[C@H](O)[C@@H](C)[C@@H](O)[C@@H](C)[C@H](OC(C)=O)[C@@H]1C` [RIFAMPIN], the MIC in data set [2] was 4 µg/mL (≈ 4.86 µM); in data set [6], 0.125 µg/mL; in data set [21], 0.25 µg/mL; in data set [23] it was 4 µg/mL (≈ 4.86 µM).
